≈ marks a conversion by molar mass, not a printed value. Calls of active or inactive are those of the source. The calls are words filed in the database; no cut-off is given here.
Tested on: not listed separately
Assay: Inhibition of alternative complement system in human serum assessed as inhibition of C9 deposition incubated for 1 hr by ELISA
Type: cell-free
How it was run: (§1)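 Normal human serum was added to coated plates and incubated with a range of inhibitor concentrations. The coating set the pathway: IgM for the classical pathway, mannan for the lectin pathway, and zymosan for the alternative pathway. C3, C4 and C9 deposition were then measured on the plates.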

IC50	SMILES
3.59 µg/mL (≈ 9.69 µM)	COc1ccc(NC(=O)N[C@@H](C)c2ccccc2)cc1OCCCC(C)C

Species on record: Homo sapiens
Assay: Inhibition of complement system in human fetal serum assessed as inhibition of hemolysis at 100 ug/mL incubated for 1 hr by spectrophotometric analysis

SMILES	inhibition
COc1ccc(NC(=O)N[C@@H](C)c2ccccc2)cc1OCCN1CCCC1	inactive
CCCCCCCCCCOc1cc(NC(=O)N[C@@H](C)c2ccccc2)ccc1OC	inactive
CCOC(=O)COc1ccc(NC(=O)N[C@@H](C)c2ccccc2)cc1OC	inactive
C=CCOc1ccc(NC(=O)N[C@@H](C)c2ccccc2)cc1OC	inactive
C[C@H](NC(=O)Nc1ccccc1)c1ccccc1	inactive
CCOc1ccc(NC(=O)N[C@@H](C)c2ccccc2)cc1OC	inactive
COc1ccc(NC(=O)N[C@H](C)c2ccccc2)cc1OC	16.9%
COc1ccc(NC(=O)NCc2cccc3ccccc23)cc1OC	inactive
COc1ccc(NC(=O)NCc2cccc(-c3ccccc3)c2)cc1OC	inactive
COc1ccc(NC(=O)N[C@@H](C)c2ccccc2)cc1	inactive
CCCCCCCCCCCCOc1cc(NC(=O)N[C@@H](C)c2ccccc2)ccc1OC	inactive
COc1ccc(NC(=O)N(C)Cc2ccccc2)cc1OC	43.8%
COc1cc(NC(=O)N[C@@H](C)c2ccccc2)ccc1O	14.6%
C[C@H](NC(=O)Nc1ccc(Cl)cc1)c1ccccc1	inactive
COc1ccc(N(C)C(=O)N(C)[C@@H](C)c2ccccc2)cc1OCCCC(C)C	inactive
COc1ccc(NC(=O)N[C@@H](C)c2ccccc2)cc1OCc1ccccc1	32.7%
C[C@H](NC(=O)Nc1cccnc1)c1ccccc1	inactive
COc1cc(NC(=O)N[C@@H](C)c2ccccc2)ccc1OCCNC(=O)OC(C)(C)C	inactive
COc1cccc(NC(=O)N[C@@H](C)c2ccccc2)c1	inactive
COc1cc(NC(=O)N[C@@H](C)c2ccccc2)ccc1OCc1ccccc1	inactive
COc1ccc(NC(=O)N[C@@H](C)c2ccccc2)cc1O	35.3%

Tested on: not listed separately
Assay: Inhibition of lectin pathway in human serum assessed as inhibition of C3 activation incubated for 1 hr by ELISA
Type: cell-free
How it was run: as §1

inhibition	SMILES
inactive	COc1ccc(NC(=O)N[C@@H](C)c2ccccc2)cc1OCCCC(C)C

Tested on: not listed separately
Assay: Inhibition of lectin pathway in human serum assessed as inhibition of C9 deposition at 10 ug/mL incubated for 1 hr by ELISA
Type: cell-free

inhibition	SMILES
90%	COc1ccc(NC(=O)N[C@@H](C)c2ccccc2)cc1OCCCC(C)C

Species on record: Homo sapiens
Assay: Inhibition of classical complement system in human serum assessed as inhibition of C9 deposition at 10 ug/mL incubated for 1 hr by ELISA
Type: cell-free

inhibition	SMILES
90%	COc1ccc(NC(=O)N[C@@H](C)c2ccccc2)cc1OCCCC(C)C

Species on record: Homo sapiens
Assay: Inhibition of alternative complement system in human serum assessed as inhibition of C9 deposition at 10 ug/mL incubated for 1 hr by ELISA
Type: cell-free

inhibition	SMILES
90%	COc1ccc(NC(=O)N[C@@H](C)c2ccccc2)cc1OCCCC(C)C

Species on record: Homo sapiens
Assay: Inhibition of classical complement system in human serum assessed as inhibition of C4 activation incubated for 1 hr by ELISA
Type: cell-free
How it was run: as §1

inhibition	SMILES
inactive	COc1ccc(NC(=O)N[C@@H](C)c2ccccc2)cc1OCCCC(C)C

Species on record: Homo sapiens
Assay: Inhibition of complement system in human fetal serum assessed as inhibition of hemolysis at 10 ug/mL incubated for 1 hr by spectrophotometric analysis

SMILES	inhibition
COc1ccc(NC(=O)N[C@@H](C)c2ccc(C(F)(F)F)cc2)cc1OCCCC(C)C	inactive

Species on record: Homo sapiens
Assay: Inhibition of classical complement system in human serum assessed as inhibition of C3 activation incubated for 1 hr by ELISA
Type: cell-free
How it was run: as §1

inhibition	SMILES
inactive	COc1ccc(NC(=O)N[C@@H](C)c2ccccc2)cc1OCCCC(C)C

Species on record: Homo sapiens
Assay: Inhibition of alternative complement system in human serum assessed as inhibition of C3 activation incubated for 1 hr by ELISA
Type: cell-free
How it was run: as §1

inhibition	SMILES
inactive	COc1ccc(NC(=O)N[C@@H](C)c2ccccc2)cc1OCCCC(C)C

Tested on: not listed separately
Assay: Inhibition of lectin pathway in human serum assessed as inhibition of C9 deposition incubated for 1 hr by ELISA
Type: cell-free
How it was run: as §1

IC50	SMILES
4.46 µg/mL (≈ 12 µM)	COc1ccc(NC(=O)N[C@@H](C)c2ccccc2)cc1OCCCC(C)C

Tested on: not listed separately
Assay: Inhibition of lectin pathway in human serum assessed as inhibition of C4 activation incubated for 1 hr by ELISA
Type: cell-free
How it was run: as §1

inhibition	SMILES
inactive	COc1ccc(NC(=O)N[C@@H](C)c2ccccc2)cc1OCCCC(C)C

Species on record: Homo sapiens
Assay: (§2) Inhibition of complement system in human fetal serum assessed as inhibition of hemolysis incubated for 1 hr by spectrophotometric analysis

SMILES	inhibition
CCCCCOc1ccc(OC)cc1NC(=O)N[C@@H](C)c1ccccc1	inactive
CCCCOc1cc(NC(=O)NCCC(C)c2ccccc2)ccc1OC (configuration not stated)	inactive
CCCCCOc1cc(OC)ccc1NC(=O)N[C@@H](C)c1ccccc1	inactive
CCCCCOc1cc(OC)c(NC(=O)N[C@@H](C)c2ccccc2)c(OC)c1	inactive
CCCCCOc1ccccc1NC(=O)N[C@@H](C)c1ccccc1	inactive
CCCCOc1cc(NC(=O)NCC(C)c2ccccc2)ccc1OC (configuration not stated)	inactive
CCCCOc1cc(NC(=O)N2CCCCC2c2ccccc2)ccc1OC (configuration not stated)	inactive
CCCCOc1cc(NC(=O)NC2CCc3ccccc32)ccc1OC (configuration not stated)	inactive

Tested on: not listed separately
Assay: as §2

SMILES	IC50
COc1ccc(NC(=O)N[C@@H](C)c2ccc(F)cc2)cc1OCCCC(C)C	402 nM
COc1ccc(NC(=O)N[C@@H](C)c2ccc(C(=O)O)cc2)cc1OCCCC(C)C	761 nM
CCOC(=O)COc1cc(NC(=O)N[C@@H](C)c2ccccc2)ccc1OC	6200 nM
COc1ccc(NC(=O)N[C@@H](C)c2ccc(C)cc2)cc1OCCCC(C)C	327 nM
C=CCOc1cc(NC(=O)N[C@@H](C)c2ccccc2)ccc1OC	1750 nM
COc1ccc(NC(=O)N[C@@H](C)c2ccccc2)cc1OCCN1CCCCC1	35500 nM
COc1ccc(NC(=O)N[C@@H](C)c2cccc(Br)c2)cc1OCCCC(C)C	1320 nM
COc1ccc(NC(=O)N[C@@H](C)c2ccccc2)cc1OCCCC(C)C	13 nM
COc1ccc(NC(=O)N(CCO)[C@@H](C)c2ccccc2)cc1OCCCC(C)C	323 nM
COc1ccc(NC(=O)N[C@@H](C)c2ccccc2)cc1OC(C)C	10600 nM
C=C(C)COc1cc(NC(=O)N[C@@H](C)c2ccccc2)ccc1OC	7900 nM
CC#CCOc1cc(NC(=O)N[C@@H](C)c2ccccc2)ccc1OC	1590 nM
COc1ccc(NC(=O)N[C@@H](C)c2ccc(Br)cc2)cc1OCCCC(C)C	3390 nM
CCOc1cc(NC(=O)N[C@@H](C)c2ccccc2)ccc1OC	2860 nM
CCCCCOc1cc(NC(=O)N[C@@H](C)c2ccccc2)cc(OC)c1	270 nM
COc1ccc(NC(=O)N(CC(O)CO)[C@@H](C)c2ccccc2)cc1OCCCC(C)C (some centres not stated)	368 nM
CCCCCCOc1cc(NC(=O)N[C@@H](C)c2ccccc2)ccc1OC	17 nM
CCCCCOc1cc(NC(=O)N[C@@H](C)c2ccccc2)ccc1OC	19 nM
COc1ccc(NC(=O)N(CCCO)[C@@H](C)c2ccccc2)cc1OCCCC(C)C	223 nM
COc1ccc(NC(=O)N[C@@H](C)c2ccccc2)cc1OCCC(C)C	630 nM
CCC#CCOc1cc(NC(=O)N[C@@H](C)c2ccccc2)ccc1OC	244 nM
CCCCOc1cc(NC(=O)N[C@@H](C)c2ccccc2)ccc1OC	33 nM
COc1ccc(NC(=O)N(CCCN)[C@@H](C)c2ccccc2)cc1OCCCC(C)C	7160 nM

SMILES	IC50
COc1ccc(NC(=O)N[C@@H](C)c2ccccc2[N+](=O)[O-])cc1OCCCC(C)C	368 nM
COc1ccc(NC(=O)N[C@@H](C)c2ccc([N+](=O)[O-])cc2)cc1OCCCC(C)C	1690 nM
COc1ccc(NC(=O)N[C@@H](C)c2cccc(O)c2)cc1OCCCC(C)C	77 nM
CCCCOc1cc(NC(=O)N2CCCC2c2ccccc2)ccc1OC (configuration not stated)	105 nM
COc1ccc(N(CCCO)C(=O)N[C@@H](C)c2ccccc2)cc1OCCCC(C)C	1580 nM
COc1ccc(NC(=O)N[C@@H](C)c2ccc(C#N)cc2)cc1OCCCC(C)C	1260 nM
CCCCCCCCOc1cc(NC(=O)N[C@@H](C)c2ccccc2)ccc1OC	1290 nM
COc1ccc(NC(=O)N[C@@H](C)c2ccccc2)cc1OCC1CCCCC1	468 nM
CCCOc1cc(NC(=O)N[C@@H](C)c2ccccc2)ccc1OC	353 nM
COc1ccc(N(C)C(=O)N[C@@H](C)c2ccccc2)cc1OCCCC(C)C	540 nM
COc1ccc(NC(=O)N[C@@H](C)c2ccccc2)cc1OCC(C)C	870 nM
COCCOc1cc(NC(=O)N[C@@H](C)c2ccccc2)ccc1OC	2000 nM
CCCCCOc1cccc(NC(=O)N[C@@H](C)c2ccccc2)c1	3200 nM
COc1ccc(NC(=O)N(C)[C@@H](C)c2ccccc2)cc1OCCCC(C)C	19 nM
CCCCCCCOc1cc(NC(=O)N[C@@H](C)c2ccccc2)ccc1OC	780 nM
COc1ccc(NC(=O)N[C@@H](C)c2ccccc2)cc1OCC1CCCN(C)C1 (some centres not stated)	3200 nM
COC(=O)c1ccc([C@H](C)NC(=O)Nc2ccc(OC)c(OCCCC(C)C)c2)cc1	535 nM
COc1ccc(NC(=O)N[C@@H](C)c2ccccc2)cc1OC	50000 nM
C#CCOc1cc(NC(=O)N[C@@H](C)c2ccccc2)ccc1OC	8300 nM
COc1ccc(NC(=O)N[C@@H](C)c2ccc(O)cc2)cc1OCCCC(C)C	139 nM
CCCCOc1cc(NC(=O)NC(CC)c2ccccc2)ccc1OC (configuration not stated)	420 nM
N=C(N)c1cc2ccc(OC(=O)c3cccs3)cc2s1	10 nM

Species on record: Homo sapiens
Assay: Inhibition of alternative complement system in human serum assessed as inhibition of C4 activation incubated for 1 hr by ELISA
Type: cell-free
How it was run: as §1

inhibition	SMILES
inactive	COc1ccc(NC(=O)N[C@@H](C)c2ccccc2)cc1OCCCC(C)C

Tested on: not listed separately
Assay: Inhibition of classical complement system in human serum assessed as inhibition of C9 deposition incubated for 1 hr by ELISA
Type: cell-free
How it was run: as §1

IC50	SMILES
3.68 µg/mL (≈ 9.93 µM)	COc1ccc(NC(=O)N[C@@H](C)c2ccccc2)cc1OCCCC(C)C

From ChEMBL document CHEMBL2203029, “Discovery and Structural Modification of 1-Phenyl-3-(1-phenylethyl)urea Derivatives as Inhibitors of Complement” (ACS Med Chem Lett, 2012)
